Legend:
[1] = target: T1, ATP-dependent translocase ABCB1 (Homo sapiens, UniProt P08183); test: Inhibition of P-gp in human MCF7/DX1 cells assessed as cellular accumulation of [3H]-daunomycin up to 100 uM after 30 mins by scintillation counting analysis; type: cell-based; conditions: mcf7/dx1, 40 min, in the assay text read “40 mins” for “30 mins”
How it was run: (§1)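 MCF-7/DX1 cells, 500,000 per well, seeded the day before and washed with ice-cold PBS. Incubated 40 min at 37 °C in BME with 5% calf serum, 0.25 µCi/mL [3H]-daunomycin and varying inhibitor concentrations; GF120918 1 µM as positive control. Cells washed, trypsinized 1 h at 37 °C, then scintillation counted. Counts normalized per 10,000 cells; IC50 from fitted concentration–response curves.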

[2] = target: T1, ATP-dependent translocase ABCB1; test: Inhibition of P-gp in human MCF7/DX1 cells assessed as cellular accumulation of BODIPY-prazosin up to 100 uM after 30 mins by flow cytometry; type: cell-based; conditions: mcf7/dx1, 0.5 h
How it was run: (§2)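 MCF-7/DX1 cells are maintained with 1 µM doxorubicin. 125,000 cells in BME, pretreated with substrate (BODIPY-prazosin 0.5 µM, NBD-Aba 5 µM or doxorubicin 3 µM final), then incubated with increasing inhibitor concentrations for 30 min at 37 °C in 1% DMSO. For doxorubicin, cells are re-pelleted and incubated a further 30 min in inhibitor-containing BME. Read-out: flow cytometry, FL1 for BODIPY-prazosin and NBD-Aba, FL2 (585/42) for doxorubicin; IC50 from mean fluorescence. GF120918 1 µM as positive control.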

[3] = target: T1, ATP-dependent translocase ABCB1; test: Inhibition of P-gp in human MCF7/DX1 cells assessed as cellular accumulation of NBD-Aba up to 100 uM after 30 mins by flow cytometry; type: cell-based; conditions: mcf7/dx1, 0.5 h; how it was run: as §2
[4] = target: T1, ATP-dependent translocase ABCB1; test: Inhibition of P-gp in human CMEC/D3 cells assessed as inhibition of NBD-Aba efflux after 30 mins by flow cytometry; type: cell-based
How it was run: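 hCMEC/D3 brain endothelial cells with endogenous P-gp, grown in supplemented EGM-2 on collagenated flasks. 125,000 cells in suspension in BME with NBD-Aba 5 µM final and increasing inhibitor concentrations, 30 min at 37 °C, 1% DMSO constant. GF120918 1 µM served as positive control. Cells resuspended in ice-cold PBS; FL1 flow cytometry on 10,000 cells; IC50 from mean fluorescence.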

[5] = target: T1, ATP-dependent translocase ABCB1; test: Inhibition of P-gp overexpressed in human 12D7-MDR cells assessed as inhibition of calcein-AM efflux after 30 mins by flow cytometry; type: cell-based; conditions: for inhibition (INH): human, 0.5 h
How it was run: (§3)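 12D7-MDR cells (RPMI 1640, 10% FBS, 37 °C, 5% CO2), 125,000 in suspension in BME with calcein-AM 0.25 µM or NBD-Aba 5 µM final, plus increasing inhibitor concentrations, 30 min at 37 °C, DMSO held at 1%. Controls: GF120918 1 µM (positive), 1% DMSO (negative). Cells resuspended in ice-cold PBS pH 7.4; FL1 flow cytometry, 10,000 cells per point; IC50 from mean fluorescence.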

[6] = target: T1, ATP-dependent translocase ABCB1; test: Inhibition of P-gp overexpressed in human 12D7-MDR cells assessed as inhibition of NBD-Aba efflux after 30 mins by flow cytometry; type: cell-based; conditions: for inhibition (INH): human, 0.5 h; how it was run: as §3
[7] = target: T1, ATP-dependent translocase ABCB1; test: Inhibition of P-gp in human MCF7/DX1 cells assessed as cellular accumulation of doxorubicin up to 100 uM after 30 mins by flow cytometry; type: cell-based; conditions: mcf7/dx1, 0.5 h; how it was run: as §2
[8] = target: T1, ATP-dependent translocase ABCB1; test: Ratio of inhibition of P-gp overexpressed in human 12D7-MDR cells using NBD-Aba as substrate to inhibition of P-gp in human MCF7/DX1 cells using NBD-Aba as substrate; type: cell-based
[9] = target: T1, ATP-dependent translocase ABCB1; test: Inhibition of P-gp in human MCF7/DX1 cells assessed as cellular accumulation of [3H]-daunomycin after 30 mins by scintillation counting analysis; type: cell-based; conditions: mcf7/dx1, 40 min, in the assay text read “40 mins” for “30 mins”; how it was run: as §1
[10] = target: T1, ATP-dependent translocase ABCB1; test: Inhibition of P-gp in human MCF7/DX1 cells assessed as cellular accumulation of BODIPY-prazosin after 30 mins by flow cytometry; type: cell-based; conditions: mcf7/dx1, 0.5 h; how it was run: as §2
[11] = target: T1, ATP-dependent translocase ABCB1; test: Inhibition of P-gp in human MCF7/DX1 cells assessed as cellular accumulation of doxorubicin after 30 mins by flow cytometry; type: cell-based; conditions: mcf7/dx1, 0.5 h; how it was run: as §2
[12] = target: T1, ATP-dependent translocase ABCB1; test: Displacement of [125I]-iodoarylazidoprazosin from human P-gp expressed in baculovirus-infected insect Sf9 cells incubated for 10 mins followed by UV light illumination for 20 mins by autoradiography
How it was run: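 Crude membranes (25 µg) from Sf9 cells infected with BV-MDR1 expressing human P-gp (72 h at 27 °C). Incubated 10 min at room temperature in the dark in 50 mM Tris-HCl pH 7.5 with 1 mM DTT and protease inhibitors, with [125I]-IAAP (~2200 Ci/mmol) and increasing inhibitor, then photo-crosslinked. Controls: 2.5% DMSO or GF120918 10 µM. Autoradiography and densitometry; values as percent of DMSO control, IC50 fitted.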

[13] = target: T1, ATP-dependent translocase ABCB1; test: Inhibition of P-gp in human MCF7/DX1 cells assessed as cellular accumulation of NBD-Aba after 30 mins by flow cytometry; type: cell-based; conditions: mcf7/dx1, 0.5 h; how it was run: as §2
[14] = target: T1, ATP-dependent translocase ABCB1; test: Inhibition of P-gp in human MCF7/DX1 cells assessed as cellular accumulation of NBD-Aba at 20 uM by confocal laser microscopy; type: cell-based; conditions: mcf7/dx1, 20 µM
How it was run: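 Confocal microscopy of MCF-7/DX1 cells given NBD-Aba 5 µM, with or without inhibitor at 20 µM.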

[15] = target: P-gp (ABCB1) (Homo sapiens, UniProt P08183); test: Ratio of inhibition of P-gp in human CMEC/D3 cells using NBD-Aba as substrate to inhibition of P-gp in human MCF7/DX1 cells using NBD-Aba as substrate; type: cell-based; conditions: CMEC/D3 cells and MCF7/DX1 cells, probe NBD-Aba
Chain of P-gp (ABCB1) (P08183 whole entry): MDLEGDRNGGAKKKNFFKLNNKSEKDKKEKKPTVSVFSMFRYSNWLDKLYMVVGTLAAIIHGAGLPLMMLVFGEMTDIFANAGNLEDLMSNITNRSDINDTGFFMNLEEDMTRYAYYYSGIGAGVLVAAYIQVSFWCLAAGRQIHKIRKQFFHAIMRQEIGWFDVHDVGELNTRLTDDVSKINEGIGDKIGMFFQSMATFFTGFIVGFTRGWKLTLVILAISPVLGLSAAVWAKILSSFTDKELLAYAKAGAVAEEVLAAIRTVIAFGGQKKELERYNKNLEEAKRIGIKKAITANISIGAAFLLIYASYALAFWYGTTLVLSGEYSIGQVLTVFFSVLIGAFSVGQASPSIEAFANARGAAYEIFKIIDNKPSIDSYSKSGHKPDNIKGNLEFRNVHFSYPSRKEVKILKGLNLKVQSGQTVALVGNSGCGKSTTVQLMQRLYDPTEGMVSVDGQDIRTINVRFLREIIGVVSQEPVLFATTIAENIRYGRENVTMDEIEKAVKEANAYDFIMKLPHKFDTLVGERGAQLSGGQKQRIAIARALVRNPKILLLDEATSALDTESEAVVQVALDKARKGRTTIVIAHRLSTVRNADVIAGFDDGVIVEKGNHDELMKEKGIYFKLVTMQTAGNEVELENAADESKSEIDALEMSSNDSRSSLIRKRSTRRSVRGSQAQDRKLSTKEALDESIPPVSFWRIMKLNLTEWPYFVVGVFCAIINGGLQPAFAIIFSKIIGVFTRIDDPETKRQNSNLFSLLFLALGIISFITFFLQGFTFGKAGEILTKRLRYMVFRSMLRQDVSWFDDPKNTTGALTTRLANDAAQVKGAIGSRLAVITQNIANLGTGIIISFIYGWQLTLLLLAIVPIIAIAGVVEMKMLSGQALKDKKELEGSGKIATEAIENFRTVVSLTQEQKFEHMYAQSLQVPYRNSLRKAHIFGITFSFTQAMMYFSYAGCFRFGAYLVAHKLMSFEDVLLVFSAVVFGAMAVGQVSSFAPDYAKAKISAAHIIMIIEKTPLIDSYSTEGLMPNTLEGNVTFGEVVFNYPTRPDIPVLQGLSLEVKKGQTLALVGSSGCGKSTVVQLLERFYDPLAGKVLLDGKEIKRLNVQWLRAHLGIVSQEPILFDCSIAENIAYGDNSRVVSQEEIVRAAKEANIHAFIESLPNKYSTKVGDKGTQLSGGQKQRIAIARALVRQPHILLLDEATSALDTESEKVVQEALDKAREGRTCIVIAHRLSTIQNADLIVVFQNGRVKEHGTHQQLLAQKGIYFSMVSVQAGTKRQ

T1 sequence (P08183 whole entry): as above

| inhibition (INH) [1] | inhibition (INH) [2] | inhibition (INH) [3] | IC50 [4] | IC50 [5] | IC50 [6] | inhibition (INH) [7] | inhibition (INH) [5] | inhibition (INH) [6] | Ratio [8] | INH [9] | INH [10] | INH [11] | IC50 [12] | inhibition (INH) ([12]; human, sf9, 10 min) | INH [13] | inhibition (INH) [14] | SMILES | selectivity ratio [15] |
| --- | --- | --- | --- | --- | --- | --- | --- | --- | --- | --- | --- | --- | --- | --- | --- | --- | --- | --- |
| Not Active | Not Active | Not Active | > 500 µM | > 500 µM | > 500 µM | Not Active | – | – | – | – | – | – | – | – | – | – | Nc1nc(NC2CC2)c2ncn([C@H]3C=C[C@@H](CO)C3)c2n1 [ABACAVIR] | – |
| – | – | – | 4.1 µM | 7.7 µM | 10.5 µM | – | Dose-dependent effect | Dose-dependent effect | – | – | – | – | – | – | – | – | Nc1nc(NC2CC2)c2ncn([C@H]3C=C[C@@H](COC(=O)CCCCCC(=O)OC[C@@H]4C=C[C@H](n5cnc6c(NC7CC7)nc(N)nc65)C4)C3)c2n1 | – |
| – | – | – | 3.8 µM | 2.6 µM | 2.6 µM | – | Dose-dependent effect | Dose-dependent effect | – | – | – | – | – | – | – | – | Nc1nc(NC2CC2)c2ncn([C@H]3C=C[C@@H](COC(=O)CCCCCCCC(=O)OC[C@@H]4C=C[C@H](n5cnc6c(NC7CC7)nc(N)nc65)C4)C3)c2n1 | – |
| – | – | – | 1.1 µM | 1.4 µM | 1.8 µM | – | Dose-dependent effect | Dose-dependent effect | – | – | – | – | – | – | – | – | Nc1nc(NC2CC2)c2ncn([C@H]3C=C[C@@H](COC(=O)CCCCCCCCCCC(=O)OC[C@@H]4C=C[C@H](n5cnc6c(NC7CC7)nc(N)nc65)C4)C3)c2n1 | – |
| – | – | – | – | 50 µM | – | – | Dose-dependent effect | – | – | – | – | – | – | – | – | – | Nc1nc(NC2CC2)c2ncn([C@H]3C=C[C@@H](COC(=O)CCC(=O)OC[C@@H]4C=C[C@H](n5cnc6c(NC7CC7)nc(N)nc65)C4)C3)c2n1 | – |
| – | – | – | 3.6 µM | 2.3 µM | 2.1 µM | – | Dose-dependent effect | Dose-dependent effect | 6 | 9.2 µM | 5.1 µM | 12.8 µM | 0.24 µM | Dose-dependent effect | 11.8 µM | Active | Nc1nc(NC2CC2)c2ncn([C@H]3C=C[C@@H](COC(=O)CCCCCCCCC(=O)OC[C@@H]4C=C[C@H](n5cnc6c(NC7CC7)nc(N)nc65)C4)C3)c2n1 | 3 |

Reference: ChEMBL document CHEMBL3217676, “Homodimers of the Antiviral Abacavir as Modulators of P-glycoprotein Transport in Cell Culture: Probing Tether Length” (Medchemcomm, 2013)
